Source: ChEMBL document CHEMBL1157524, “Synthesis and SAR of a mGluR5 allosteric partial antagonist lead: unexpected modulation of pharmacology with slight structural modifications to a 5-(phenylethynyl)pyrimidine scaffold” (Bioorg Med Chem Lett, 2008)

How the values were obtained:
[1] = biological target: Metabotropic glutamate receptor 5 (Rattus norvegicus) (UniProt P31424); assay: (§1) Antagonist activity at rat mGluR5 expressed in HEK293A cells assessed as inhibition of glutamate-induced calcium fluorescence; type: functional, cell-based; parameters: concentration or dose not given beside the values; details: HEK293-A
[2] = biological target: T1, Metabotropic glutamate receptor 5 (Rattus norvegicus, UniProt P31424); assay: Activity at rat mGluR5 expressed in HEK293A cells; type: cell-based, HEK293-A
[3] = biological target: T1, Metabotropic glutamate receptor 5; assay: as §1; type: functional, cell-based, HEK293-A
[4] = biological target: Metabotropic glutamate receptor 5 (Rattus norvegicus) (UniProt P31424); assay: Induction of rat mGluR5 activation expressed in HEK293A cells assessed as maximal response in presence of glutamate; type: cell-based; details: HEK293-A
Summary of the method: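 Potentiator mode in rat mGluR5 HEK293A cells loaded with Fluo4-AM (4.0 µM, 45 min, 37 °C) in HBSS/20 mM Hepes/2.5 mM probenecid, pH 7.4. Compound added at 19 s, then submaximal glutamate (150–165 nM) at 109 s. Calcium fluorescence read and compared with maximal glutamate response. Vehicle 0.3% DMSO. Triplicate on three days.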

[5] = biological target: T1, Metabotropic glutamate receptor 5; assay: Displacement of [3H]methoxy-PEPy from rat mGluR5 expressed in HEK293A cells; type: cell-based, HEK293-A
Summary of the method: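 Membranes from HEK293A cells with rat mGluR5 were incubated with 2 nM (final) [³H]methoxy-PEPy in 50 mM Tris, 0.9% NaCl, pH 7.4. Incubation was 60 min at room temperature with shaking. Bound ligand was separated by GF/B filtration with four buffer washes and counted by scintillation. MPEP defined nonspecific binding. Triplicate on three days.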

T1 sequence (P31424 whole entry): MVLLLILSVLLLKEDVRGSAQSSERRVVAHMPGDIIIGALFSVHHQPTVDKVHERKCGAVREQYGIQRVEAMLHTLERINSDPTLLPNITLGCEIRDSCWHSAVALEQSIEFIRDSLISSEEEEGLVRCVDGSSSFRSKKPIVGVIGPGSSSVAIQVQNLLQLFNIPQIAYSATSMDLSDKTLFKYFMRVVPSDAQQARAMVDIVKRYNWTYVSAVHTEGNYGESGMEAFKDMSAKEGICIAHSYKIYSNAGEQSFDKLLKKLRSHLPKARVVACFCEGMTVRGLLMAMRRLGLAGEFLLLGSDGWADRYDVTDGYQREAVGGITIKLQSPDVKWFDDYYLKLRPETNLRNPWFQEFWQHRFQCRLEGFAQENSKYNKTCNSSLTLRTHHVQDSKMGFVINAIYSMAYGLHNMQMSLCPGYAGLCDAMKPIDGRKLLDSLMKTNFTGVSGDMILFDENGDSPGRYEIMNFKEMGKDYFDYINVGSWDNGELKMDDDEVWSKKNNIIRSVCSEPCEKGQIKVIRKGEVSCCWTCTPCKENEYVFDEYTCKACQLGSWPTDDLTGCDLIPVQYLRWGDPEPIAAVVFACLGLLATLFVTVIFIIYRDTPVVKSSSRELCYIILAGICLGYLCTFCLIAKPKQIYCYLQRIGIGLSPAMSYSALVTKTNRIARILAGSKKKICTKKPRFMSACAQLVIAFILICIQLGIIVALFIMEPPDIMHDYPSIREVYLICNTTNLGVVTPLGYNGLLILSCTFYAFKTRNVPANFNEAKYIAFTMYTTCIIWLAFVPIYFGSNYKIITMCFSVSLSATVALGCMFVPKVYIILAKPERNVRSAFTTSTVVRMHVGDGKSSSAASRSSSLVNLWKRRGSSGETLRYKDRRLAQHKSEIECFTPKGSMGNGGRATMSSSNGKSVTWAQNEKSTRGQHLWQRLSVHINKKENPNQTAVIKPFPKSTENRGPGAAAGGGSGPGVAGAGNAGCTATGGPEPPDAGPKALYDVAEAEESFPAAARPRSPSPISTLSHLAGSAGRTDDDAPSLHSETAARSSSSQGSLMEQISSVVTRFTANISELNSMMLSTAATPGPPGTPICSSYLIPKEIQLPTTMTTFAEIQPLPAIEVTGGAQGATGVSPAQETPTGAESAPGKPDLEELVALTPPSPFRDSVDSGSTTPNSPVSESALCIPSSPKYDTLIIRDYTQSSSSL
Sequence of Metabotropic glutamate receptor 5 (Rattus norvegicus) (P31424 21-1203 limits assumed): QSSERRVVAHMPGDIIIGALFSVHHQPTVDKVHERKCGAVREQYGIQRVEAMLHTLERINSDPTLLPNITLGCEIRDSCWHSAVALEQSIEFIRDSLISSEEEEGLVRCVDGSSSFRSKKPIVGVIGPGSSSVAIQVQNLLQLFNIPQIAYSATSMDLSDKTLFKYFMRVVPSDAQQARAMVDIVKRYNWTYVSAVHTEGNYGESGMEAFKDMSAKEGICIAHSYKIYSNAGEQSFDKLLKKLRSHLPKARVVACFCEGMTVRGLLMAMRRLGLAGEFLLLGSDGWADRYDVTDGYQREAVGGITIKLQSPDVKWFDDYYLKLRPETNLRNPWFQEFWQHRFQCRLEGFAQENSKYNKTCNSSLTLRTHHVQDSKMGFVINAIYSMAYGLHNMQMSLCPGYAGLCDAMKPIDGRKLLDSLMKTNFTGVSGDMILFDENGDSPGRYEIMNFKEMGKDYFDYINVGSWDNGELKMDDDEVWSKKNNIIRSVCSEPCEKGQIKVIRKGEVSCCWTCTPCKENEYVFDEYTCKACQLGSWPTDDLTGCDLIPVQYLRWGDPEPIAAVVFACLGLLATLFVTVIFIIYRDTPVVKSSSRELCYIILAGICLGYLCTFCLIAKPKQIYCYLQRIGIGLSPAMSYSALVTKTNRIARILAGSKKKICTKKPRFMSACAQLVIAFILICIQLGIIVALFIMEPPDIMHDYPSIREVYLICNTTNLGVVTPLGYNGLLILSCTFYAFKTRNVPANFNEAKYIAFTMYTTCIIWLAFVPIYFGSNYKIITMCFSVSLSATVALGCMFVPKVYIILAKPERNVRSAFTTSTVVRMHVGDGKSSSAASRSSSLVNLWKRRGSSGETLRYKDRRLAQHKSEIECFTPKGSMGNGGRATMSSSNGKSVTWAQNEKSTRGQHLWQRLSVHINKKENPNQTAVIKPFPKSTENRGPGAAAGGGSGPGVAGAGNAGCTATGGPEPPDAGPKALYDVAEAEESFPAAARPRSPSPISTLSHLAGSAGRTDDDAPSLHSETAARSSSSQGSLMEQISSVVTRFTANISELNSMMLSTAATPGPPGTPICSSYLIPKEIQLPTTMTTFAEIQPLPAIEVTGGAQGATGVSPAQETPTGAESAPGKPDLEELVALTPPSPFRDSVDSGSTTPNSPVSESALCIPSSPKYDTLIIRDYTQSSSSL

Compound: Cc1ccc(C#Cc2cncc(Br)c2)nc1
- Activity [1]: 50%

Compound: Clc1ccc(C#Cc2cncnc2)cc1
- EC50 [2]: 3900 nM

Compound: Cc1ccc(C)c(C#Cc2cncnc2)c1
- Activity [1]: 58%
- IC50 [3]: 11200 nM

Compound: Cc1ccc(C#Cc2cncnc2)cc1
- EC50 [2]: 3300 nM
- Activity [4]: 99%

Compound: Clc1cccc(C#Cc2cncnc2)c1
- Activity [1]: 100%
- IC50 [3]: 34 nM

Compound: C(#Cc1cncnc1)c1ccccc1
- Activity [1]: 71%
- IC50 [3]: 480 nM
- Ki [5]: 126 nM

Compound: FC(F)(F)c1cccc(C#Cc2cncnc2)c1
- Activity [1]: 100%
- IC50 [3]: 450 nM

Compound: Cc1cc(C#Cc2cncnc2)ccc1F
- Activity [1]: 100%
- IC50 [3]: 350 nM

Compound: Fc1cc(F)cc(C#Cc2cncnc2)c1
- Activity [1]: 100%
- IC50 [3]: 6400 nM

Compound: CCc1ccc(C#Cc2cncnc2)cc1
- EC50 [2]: 18800 nM

Compound: Cc1cccc(C#Cc2cncnc2)c1
- Activity [1]: 100%
- IC50 [3]: 7 nM

Compound: O=Cc1ccc(C#Cc2cncnc2)cc1
- EC50 [2]: 7900 nM

Compound: Fc1cccc(/C=N/N=C/c2cccc(F)c2)c1
- Activity [4]: < 70%

Compound: COc1cccc(C#Cc2ccc(C)cn2)c1
- Activity [1]: 50%

Compound: N#Cc1cccc(C(=O)Nc2cc(-c3ccccc3)nn2-c2ccccc2)c1
- Activity [4]: < 70%

Compound: O=C(Nc1cccc(F)c1)c1cccc(Cl)c1
- Activity [1]: 58%
- EC50 [3]: 297 nM

Compound: O=C(Nc1ccc(Cl)cc1CN1C(=O)c2ccccc2C1=O)c1ccccc1O
- Activity [4]: < 70%

Compound: C(#Cc1cncnc1)c1ccc(-c2ccccc2)cc1
- Activity [1]: 100%
- IC50 [3]: 7800 nM
